Experimental data as given in ChEMBL document CHEMBL1932980, “Structure-activity relationships of 2-amino-3-aroyl-4-[(4-arylpiperazin-1-yl)methyl]thiophenes. Part 2: Probing the influence of diverse substituents at the phenyl of the arylpiperazine moiety on allosteric enhancer activity at the A₁ adenosine receptor” (Bioorg Med Chem, 2012).

What was measured:
[1] = target: T1, Adenosine receptor A1 (Homo sapiens) (UniProt P30542); assay: Binding affinity to recombinant human A1 adenosine receptor allosteric site expressed in CHO cells assessed as [3H]CCPA Bmax shift at 10 uM after 90 mins relative to control; format: cell-based
T1 sequence (whole entry): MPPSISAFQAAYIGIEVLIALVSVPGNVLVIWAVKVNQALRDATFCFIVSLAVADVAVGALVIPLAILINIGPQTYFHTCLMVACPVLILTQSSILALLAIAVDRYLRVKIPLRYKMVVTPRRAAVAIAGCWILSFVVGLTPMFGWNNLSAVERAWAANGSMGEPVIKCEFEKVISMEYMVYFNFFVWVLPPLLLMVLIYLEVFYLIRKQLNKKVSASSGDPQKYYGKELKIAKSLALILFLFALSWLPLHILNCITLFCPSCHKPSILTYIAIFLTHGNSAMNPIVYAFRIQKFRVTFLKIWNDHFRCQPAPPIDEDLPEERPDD
How it was run: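 Saturation binding of [3H]CCPA (0.05–20 nM) to hA1CHO membranes. Membranes pretreated with adenosine deaminase 3 UI/mL for 30 min at 37 °C. Run in triplicate, 90 min at 25 °C, in 50 mM Tris–HCl pH 7.4, with or without test compound at final 10 µM. Nonspecific binding taken with 1 µM R-PIA. Bmax fitted by LIGAND. Shift is the fold of Bmax increase over control.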

[2] = target: T1, Adenosine receptor A1 (Homo sapiens); assay: Displacement of [3H]DPCPX from recombinant human A1 adenosine receptor expressed in CHO cells at 10 uM after 120 mins by scintillation counting; format: cell-based
How it was run: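 Membranes from hA1CHO cells incubated with 1 nM [3H]DPCPX in 50 mM Tris–HCl pH 7.4 at 25 °C for 120 min. Compound added from a 100-fold DMSO stock, so 1% DMSO final, also present in controls. Bound ligand separated on GF/B filters and counted by scintillation. Result given as % of control specific binding.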

[3] = target: T1, Adenosine receptor A1 (Homo sapiens); assay: Allosteric enhancer activity at recombinant human A1 adenosine receptor expressed in CHO cells assessed as change in forskolin-induced cAMP production at 0.01 uM after 6 mins by radioimmunoassay; format: functional, cell-based
How it was run: (§1)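 hA1CHO cells (about 8000 fmol/mg protein) thawed from low-passage stocks, grown in Ham's F-12 with 10% FBS and G-418, then plated 48 h. Test compound at 0.01, 0.1, 1 or 10 µM with CPA (0.05–0.1 nM) for 6 min at 36 °C. Stopped with HCl (final 50 mM). cAMP in acidified extracts measured by radioimmunoassay. Reference enhancer run in each experiment. Four experiments per concentration.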

[4] = target: T1, Adenosine receptor A1 (Homo sapiens); assay: Allosteric enhancer activity at recombinant human A1 adenosine receptor expressed in CHO cells assessed as change in forskolin-induced cAMP production at 0.1 uM after 6 mins by radioimmunoassay; format: functional, cell-based; how it was run: as §1
[5] = target: Adenosine receptor A2a (Homo sapiens) (UniProt P29274); assay: Displacement of [3H]ZM241385 from recombinant human A2A adenosine receptor expressed in CHO cells at 10 uM after 60 mins by scintillation counting; format: cell-based
Adenosine receptor A2a (Homo sapiens), sequence (P29274 whole entry): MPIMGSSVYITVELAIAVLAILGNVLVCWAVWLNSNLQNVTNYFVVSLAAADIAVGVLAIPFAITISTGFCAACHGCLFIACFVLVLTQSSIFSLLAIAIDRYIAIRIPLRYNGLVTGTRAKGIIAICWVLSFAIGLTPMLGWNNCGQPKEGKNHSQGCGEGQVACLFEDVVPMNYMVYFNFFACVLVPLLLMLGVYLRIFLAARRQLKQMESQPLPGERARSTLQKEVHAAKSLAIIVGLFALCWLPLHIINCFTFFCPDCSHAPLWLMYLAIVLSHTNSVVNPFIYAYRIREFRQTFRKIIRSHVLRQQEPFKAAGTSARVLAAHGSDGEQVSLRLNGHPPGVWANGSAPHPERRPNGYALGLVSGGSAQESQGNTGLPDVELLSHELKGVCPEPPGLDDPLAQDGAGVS
How it was run: (§2)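 Membranes from hA2ACHO cells incubated with 1 nM [3H]ZM 241385 in 50 mM Tris–HCl, 10 mM MgCl2, pH 7.4 at 4 °C for 60 min. Compound added from a 100-fold DMSO stock, 1% DMSO final, also in controls. Separated by GF/B filtration and counted by scintillation. Result given as % of control specific binding.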

[6] = target: T1, Adenosine receptor A1 (Homo sapiens); assay: Binding affinity to recombinant human A1 adenosine receptor allosteric site expressed in CHO cells assessed as [3H]DPCPX Bmax shift at 10 uM after 90 mins relative to control; format: cell-based
How it was run: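 Saturation binding of [3H]DPCPX (0.05–20 nM) to hA1CHO membranes, run in triplicate, 90 min at 25 °C, in 50 mM Tris–HCl pH 7.4, with or without test compound at final 10 µM. Nonspecific binding taken with 1 µM DPCPX. KD and Bmax fitted by LIGAND. Shift is the fold of Bmax increase over control.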

[7] = target: T1, Adenosine receptor A1 (Homo sapiens); assay: Binding affinity to recombinant human A1 adenosine receptor allosteric site expressed in CHO cells assessed as potentiation of CCPA-induced [3H]DPCPX displacement at 10 uM after 90 mins relative to control; format: cell-based
How it was run: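 Competition of CCPA (0.01 nM–1 µM) against 1 nM [3H]DPCPX on hA1CHO membranes, run in triplicate, 90 min at 25 °C, in 50 mM Tris–HCl pH 7.4, with or without test compound at 10 µM. Nonspecific binding taken with 1 µM DPCPX. Ki by Cheng–Prusoff. Shift = Ki(CCPA)/Ki(CCPA + 10 µM compound).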

[8] = target: T1, Adenosine receptor A1 (Homo sapiens); assay: Allosteric enhancer activity at recombinant human A1 adenosine receptor expressed in CHO cells assessed as change in forskolin-induced cAMP production at 1 uM after 6 mins by radioimmunoassay; format: functional, cell-based; how it was run: as §1
[9] = target: T2, Adenosine receptor A3 (Homo sapiens) (UniProt P0DMS8); assay: Displacement of [3H]MRE3008F20 from recombinant human A3 adenosine receptor expressed in CHO cells at 10 uM after 120 mins by scintillation counting; format: cell-based
T2 sequence (whole entry): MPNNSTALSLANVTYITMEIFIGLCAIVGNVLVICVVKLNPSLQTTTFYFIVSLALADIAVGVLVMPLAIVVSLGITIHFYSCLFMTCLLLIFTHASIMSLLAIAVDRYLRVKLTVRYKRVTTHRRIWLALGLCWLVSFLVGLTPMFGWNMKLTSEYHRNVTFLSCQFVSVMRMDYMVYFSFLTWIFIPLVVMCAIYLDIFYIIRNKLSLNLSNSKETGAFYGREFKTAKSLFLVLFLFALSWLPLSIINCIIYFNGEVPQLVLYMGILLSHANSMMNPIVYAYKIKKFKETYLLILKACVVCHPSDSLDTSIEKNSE
How it was run: as §2, with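 “from hA3CHO” for “from hA2ACHO”, “with 2” for “with 1”, “nM [3H]MRE 3008F20” for “nM [3H]ZM 241385”, “MgCl2, 1 mM EDTA,” for “MgCl2,”, “for 120” for “for 60”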

[10] = target: T1, Adenosine receptor A1 (Homo sapiens); assay: Allosteric enhancer activity at recombinant human A1 adenosine receptor expressed in CHO cells assessed as change in forskolin-induced cAMP production at 10 uM after 6 mins by radioimmunoassay; format: functional, cell-based; how it was run: as §1

Row | Structure (SMILES) | fold change (FC) [1] | inhibition [2] [%] | Activity [3] [%] | Activity [4] [%] | inhibition [5] [%] | fold change (FC) [6] | fold change (FC) [7] | Activity [8] [%] | inhibition [9] [%] | Activity [10] [%]
1 | Nc1scc(CN2CCC(c3ccc(Cl)cc3)CC2)c1C(=O)c1ccc(Cl)cc1 | 3.9 | 0 | 0 | -2.3 | 0 | 1 | 3.3 | -24 | 6 | -61
2 | Nc1scc(CN2CCN(C3CCCCCC3)CC2)c1C(=O)c1ccc(Cl)cc1 | 1.1 | 0 | 2.9 | 13 | 0 | 0.9 | 1.2 | 3.7 | 0 | -25
3 | Nc1scc(CN2CCN(c3cc(Cl)cc(Cl)c3)CC2)c1C(=O)c1ccc(Cl)cc1 | 5.8 | 1 | -1 | -22 | 0 | 1 | 4.5 | -69 | 1 | -74
4 | Nc1scc(CN2CCN(C(=O)c3ccc(Cl)cc3)CC2)c1C(=O)c1ccc(Cl)cc1 | 1.6 | 1 | -6.2 | -10 | 0 | 0.9 | 1.6 | -34 | 0 | -60
5 | Cc1sc(N)c(C(=O)c2cccc(C(F)(F)F)c2)c1C | 1.3 | 0 | -8 | -3.4 | 0 | 1 | 1.7 | -31 |  | -57
6 | Nc1scc(CN2CCN(c3cc(Cl)ccc3Cl)CC2)c1C(=O)c1ccc(Cl)cc1 | 3.2 | 0 | 13 | -6.2 | 0 | 0.9 | 2.8 | -42 | 1 | -62
7 | Nc1scc(CN2CCN(c3ccccc3C(F)(F)F)CC2)c1C(=O)c1ccc(Cl)cc1 | 4.4 | 0 | 0 | -7.5 | 0 | 1 | 3.6 | -39 | 0 | -60
8 | Nc1scc(CN2CCN(C(=O)Cc3ccc(Cl)cc3)CC2)c1C(=O)c1ccc(Cl)cc1 | 1.5 | 1 | 2.1 | 0 | 0 | 0.9 | 1.5 | -8.1 | 0 | -42

The next lines start with the values.

Row | fold change (FC) [1] | inhibition [2] [%] | Activity [3] [%] | Activity [4] [%] | inhibition [5] [%] | fold change (FC) [6] | fold change (FC) [7] | Activity [8] [%] | inhibition [9] [%] | Activity [10] [%] | Structure (SMILES)
9 | 4.6 | 1 | -1.2 | -13 | 0 | 1 | 3.8 | -60 | 3 | -62 | Nc1scc(CN2CCN(c3ccc(Cl)c(Cl)c3)CC2)c1C(=O)c1ccc(Cl)cc1
10 | 1.1 | 4 | 2.1 | -1 | 0 | 1 | 1.4 | -9.2 | 0 | -15 | Nc1scc(CN2CCN(c3ccccc3F)CC2)c1C(=O)c1ccc(Cl)cc1
11 | 3.3 | 0 | -1.2 | 0 | 0 | 0.9 | 2.8 | -15 | 0 | -52 | COc1ccc(N2CCN(Cc3csc(N)c3C(=O)c3ccc(Cl)cc3)CC2)cc1
12 | 5.2 | 0 | 6.1 | -6.2 | 0 | 1.1 | 4.2 | -39 | 0 | -70 | Nc1scc(CN2CCN(c3ccc(F)cc3Cl)CC2)c1C(=O)c1ccc(Cl)cc1
13 | 1.3 | 0 | 3.2 | 3.4 | 0 | 0.9 | 1.4 | -2.7 | 0 | -23 | Nc1scc(CN2CCN(c3cccnc3)CC2)c1C(=O)c1ccc(Cl)cc1
14 | 6.3 | 1 | -12 | -23 | 1 | 1.1 | 5 | -65 | 4 | -80 | Nc1scc(CN2CCN(c3c(F)cccc3F)CC2)c1C(=O)c1ccc(Cl)cc1
15 | 1.1 | 1 | -12 | -13 | 1 | 0.9 | 4.2 | -8.3 | 2 | -17 | Nc1scc(CN2CCN(c3ccc([N+](=O)[O-])cc3)CC2)c1C(=O)c1ccc(Cl)cc1
16 | 4.8 | 1 | -18 | -37 | 1 | 1 | 3.9 | -86 | 4 | -82 | Nc1scc(CN2CCN(c3cccc(F)c3)CC2)c1C(=O)c1ccc(Cl)cc1
17 | 1.2 | 2 | -2.1 | 2 | 1 | 0.9 | 1.4 | -5.2 | 0 | -18 | Nc1scc(CN2CCN(c3ccccc3Cl)CC2)c1C(=O)c1ccc(Cl)cc1
